Reference: ChEMBL document CHEMBL1649125, “Efficacy of the novel diamidine compound 2,5-Bis(4-amidinophenyl)- furan-bis-O-Methlylamidoxime (Pafuramidine, DB289) against Trypanosoma brucei rhodesiense infection in vervet monkeys after oral administration” (2009)
Calls of active or inactive are those of the source. The calls are words filed in the database; no cut-off is given here.

Columns and labels:
[1] = test system: Trypanosoma brucei rhodesiense; assay: Antitrypanosomal activity against Trypanosoma brucei rhodesiense infected in vervet monkey assessed as change in packed cell volume at 10 mg/kg, po administered on day 28 post infection for 10 days measured on day 28 post treatment; type: functional
How it was run: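 Three vervet monkeys were infected intravenously with T. b. rhodesiense KETRI 2537 and treated in late-stage disease. From day 28 p.i., a drug suspension was given by oral gavage once daily for 10 consecutive days. PCV was reported as % change from the mean preinfection value at day 0 p.t., day 28 p.t. and endpoint. Monitoring continued up to 180 days p.t.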

[2] = test system: Trypanosoma brucei rhodesiense; assay: Antimicrobial activity against Trypanosoma brucei rhodesiense infected in vervet monkeys assessed as cure from infection at 1 mg/kg, po administered on day 7 post infection for 5 days; type: functional, organism-based; set-up: dose 1 mg/kg
How it was run: (§1)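 Vervet monkeys (n=3 per group), infected with T. b. rhodesiense KETRI 2537. Dosed by oral gavage with a suspension once daily for 5 consecutive days from day 7 p.i. Cure meant no trypanosomes over 180 days p.t. in blood (wet film, HCT) or CSF (hemocytometer, centrifugation), with mouse subinoculation of negative samples.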

[3] = test system: Trypanosoma brucei rhodesiense; assay: Antitrypanosomal activity against Trypanosoma brucei rhodesiense infected in vervet monkey assessed as change in packed cell volume at 3 mg/kg, po administered on day 7 post infection for 5 days; type: functional
How it was run: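 Vervet monkeys, three per group, were infected intravenously with T. b. rhodesiense KETRI 2537. From day 7 p.i., a drug suspension was given by oral gavage once daily for 5 consecutive days. Packed cell volume was expressed as % change from the group's mean preinfection value. PCV was read at day 0 p.t., day 28 p.t. and endpoint, with follow-up to 180 days p.t.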

[4] = test system: Trypanosoma brucei rhodesiense; assay: Antitrypanosomal activity against Trypanosoma brucei rhodesiense infected in vervet monkey 454 assessed as cure from infection at 10 mg/kg, po administered on day 7 post infection for 5 days; type: functional, organism-based; set-up: dose 10 mg/kg; how it was run: as §1
[5] = test system: Trypanosoma brucei rhodesiense; assay: Antitrypanosomal activity against Trypanosoma brucei rhodesiense infected in vervet monkey 463 assessed as time to detect CSF parasitosis at 1 mg/kg, po administered on day 7 post infection for 5 days measured after 14 to 21 days by microscopy; type: functional, organism-based; set-up: dose 1 mg/kg
How it was run: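 Trypanosomes and white cells in free-flowing CSF were counted by hemocytometer. Negative CSF was centrifuged and re-examined. Samples still negative were inoculated at 0.2 ml intraperitoneally into two mice each. Drug was given once daily by oral gavage: 5 days from day 7 p.i., or 10 days from day 28 p.i.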

[6] = test system: Trypanosoma brucei rhodesiense; assay: Antitrypanosomal activity against Trypanosoma brucei rhodesiense infected in vervet monkey 483 assessed as time to detect parasitemia in wet films of blood at 3 mg/kg, po administered on day 7 post infection for 5 days by hematocrit centrifugation technique; type: functional
How it was run: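 Parasitemia was monitored from 3 days p.i. in ear-prick or inguinal venous blood. Methods were wet-film microscopy (detection limit 10^5 trypanosomes/ml) and hematocrit centrifugation technique (detection limit 10^3 trypanosomes/ml). Drug was given once daily by oral gavage: 5 days from day 7 p.i., or 10 days from day 28 p.i.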

Question: How did the Activity [1] turn out when CONC(=N)c1ccc(-c2ccc(-c3ccc(C(=N)NOC)cc3)o2)cc1 [PAFURAMIDINE] was run?
Answer: Its Activity is -9.1%.

Question: And the Activity [2]?
Answer: Its Activity is “inactive”.

Question: What about the Activity [3] of the same compound?
Answer: The Activity was -9.4%.

Question: What about the Time [4] of the same compound?
Answer: Its Time is “Active”.

Question: What about the Time [5] of the same compound?
Answer: The Time was “inactive”.

Question: What about the Time [6] of the same compound?
Answer: Its Time is 66 days.
